This excerpt belongs to a sample that is enriched for hits.
ABCG2 inh: human ABCG2 inhibition, ABCB1 as counter-screen. Q9UNQ0. IgMXP3 cells, JC-1 efflux, flow cytometry. inhibition, % at 6.6 µM. actives 0.1% (n = 190,000). AID 1325;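 active means inhibition above 80%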;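 further: 0% = DMSO and 100% = nicardipine control wells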
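test system = two drug-resistant human cell lines, ABCG2 and ABCB1 | amount = 3 million cells/mL final, two lines in 1:1 ratio | reagent = JC-1 transporter substrate | doses = one concentration, 6.6 µM final | incubation = 10 min at 25 °C | signal = flow cytometric JC-1 green MFI at 530 nm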
Diaphorase act: diaphorase activation or chemical reduction counter-screen. Diaphorase/resazurin coupled assay, resorufin fluorescence, 16 min; hits give high values; 1 = vehicle wells, 0 = NADH-free wells. activation factor at 20 µM. actives 0.005% (n = 190,000). AID 1229;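 active means diaphorase activity raised at least twofold by the compound at 20 µM; inactive means activation factor below 2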
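Measured by – red resorufin fluorescence at 544/590 nm excitation/emission · Test system – Clostridium kluyveri diaphorase, purified enzyme · Incubation – reaction time 16 min, room temperature · Buffer or medium – 50 mM HEPES pH 7.4 with 4.542 mM MgCl2, 0.005% Tween 20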
FLuc stim CS: affects firefly luciferase, flagging false hits in luciferase stimulation screens; P08659; ATPlite luciferase biochemical, luminescence, 10 min; 0 = ATP-free wells, 1 = DMSO control; activation factor at 10 µM; 200,000 tested, under 10 active;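 active means luciferase activation factor, scaled between plate controls, of at least 2 with compound at 10 µM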
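test system = cell-free luciferase reagent | medium = PBS as buffer for the ATP substrate | dosing = test compounds dosed from 2 mM stocks in 100% DMSO | incubation = 10 min at ambient temperature | detection = luminescence measurement of luciferase light output | benchmarks = low control with PBS replacing ATP, high control enzyme plus ATP without compound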
ABCB1 block: inhibitors of human ABCB1 transporter, ABCG2 counter-screen | P08183 | CCRF-Adr cells, JC-1 efflux, flow cytometry | inhibition, % at 6.6 µM | actives 0.067% (n = 190,000) | AID 1326; in the data active means inhibition above about 40%;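 further: 0% = vehicle and 100% = reference inhibitor; higher value means more JC-1 retained so stronger ABCB1 efflux block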
FLuc inhib CS: counter-screen for luciferase assay inhibitors: firefly luciferase inhibition. P08659. ATPLite firefly luciferase biochemical luminescence, 10 min. inhibition, % at 10 µM. actives 1.5% (n = 200,000). AID 1006;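 active means inhibition above about 50% when tested at 10 µM, limit read from the data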
ABCB6 inh MLPCN: human ABCB6 transporter inhibition; Q9NP58; K562-ABCB6 porphyrin accumulation, flow cytometry, 1 h; hits give low values; fluorescence ratio to DMSO, % at 10 µM; actives 0.19% (n = 360,000); AID 602162;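 active means fluorescence ratio to DMSO below 75%, the collection mean minus 3 SD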;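 further: signal is porphyrin accumulated inside mitochondria; 100% equals median channel fluorescence of DMSO control wells; lower ratio means ABCB6 inhibition with less porphyrin fluorescence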
Target sequence (Q9NP58 whole entry, looked up): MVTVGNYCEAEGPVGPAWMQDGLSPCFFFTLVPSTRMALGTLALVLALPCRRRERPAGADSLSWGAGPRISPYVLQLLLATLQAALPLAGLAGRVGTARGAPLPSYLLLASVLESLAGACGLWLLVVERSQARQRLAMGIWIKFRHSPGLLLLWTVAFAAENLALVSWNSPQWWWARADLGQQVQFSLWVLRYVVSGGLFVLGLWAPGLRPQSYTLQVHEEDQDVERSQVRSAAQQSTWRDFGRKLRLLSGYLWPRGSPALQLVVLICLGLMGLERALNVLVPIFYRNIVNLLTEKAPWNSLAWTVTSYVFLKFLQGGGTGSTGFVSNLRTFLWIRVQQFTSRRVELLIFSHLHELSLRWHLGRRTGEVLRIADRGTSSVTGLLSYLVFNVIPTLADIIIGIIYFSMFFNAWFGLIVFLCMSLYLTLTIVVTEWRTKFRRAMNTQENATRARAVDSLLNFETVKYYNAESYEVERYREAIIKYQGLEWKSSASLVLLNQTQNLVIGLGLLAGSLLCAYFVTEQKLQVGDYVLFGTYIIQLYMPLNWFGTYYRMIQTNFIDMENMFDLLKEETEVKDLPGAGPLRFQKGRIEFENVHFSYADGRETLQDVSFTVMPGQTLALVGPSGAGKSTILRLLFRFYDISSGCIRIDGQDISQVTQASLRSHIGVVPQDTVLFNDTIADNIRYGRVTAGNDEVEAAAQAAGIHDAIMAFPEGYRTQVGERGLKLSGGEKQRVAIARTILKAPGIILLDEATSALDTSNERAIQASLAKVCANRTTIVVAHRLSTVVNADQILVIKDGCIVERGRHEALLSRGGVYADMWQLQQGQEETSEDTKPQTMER
The depositor's hits bear a star; x = no result given.

SMILES | ABCG2 inh | Diaphorase act | FLuc stim CS | ABCB1 block | FLuc inhib CS | ABCB6 inh MLPCN
COc1ccc(NC(=O)C2CCN(S(=O)(=O)c3ccc(C)cc3)CC2)cc1OC | 5.9 | 0.9 | 1 | 0.9 | -4.3 | 74.0*
Cc1ccc(C)c(OCc2nc(-c3cccnc3)no2)c1 | 35.9 | 0.8 | 1 | 0.8 | -0.8 | 98.0
COC(=O)Cc1c(C)nc2nc(-c3ccc(Cl)cc3)[nH]n2c1=O | -5.1 | 0.9 | 0.4 | -1.5 | 57.8* | 113.0
COc1cc(OC)cc(OC(=O)C2CCN(S(=O)(=O)c3ccc(OC)c(OC)c3)CC2)c1 | x | x | x | x | x | 101.0
CSc1ccccc1NC(=O)CN(C)C(=O)c1ccc(-n2cccn2)cc1 | x | x | x | x | x | 93.0
COc1ccc(NC(=O)/C(Cl)=C(/Cl)S(=O)Cc2ccc(Cl)cc2)cn1 (centres undefined) | -0.1 | 0.9 | 1.1 | 0.3 | -8.8 | 37.0*
CCC(=O)Nc1ccc(NC(=O)c2ccccc2)nc1 | 6.3 | 0.7 | 0.4 | 0.9 | 62.1* | 96.0
CC(C)(C)C(=O)NC1CCN(CC(=O)Nc2ccc3c(c2)OCO3)CC1 | x | x | x | x | x | 100.0
Cc1cc(C(=O)COC(=O)[C@H](C)NC(=O)c2ccco2)c(C)n1Cc1ccco1 | -0.1 | 0.9 | 0.4 | 0.2 | 56.2* | 94.0
COc1cccc(C(=O)/C=C2\Sc3ccccc3N2C)c1 | 21.3 | 1 | 0.2 | 0.4 | 79.1* | 100.0
CCOc1ccc(S(=O)(=O)NCCC(=O)NC2CCC(C)CC2)cc1 (centres undefined) | x | x | x | x | x | 93.0
Cc1ccsc1/C=C1/C(=O)NN(c2ccccc2)C1=O | 10.7 | 0.9 | 0.4 | 1.2 | 59.3* | 101.0
CCOc1ccccc1N1CCN(C(=O)C2CSC3(C)CCC(=O)N23)CC1 (centres undefined) | x | x | x | x | x | 90.0
O=C(O)CN1C(=O)/C(=C/C=C/c2ccccc2)SC1=S | -0.3 | 0.9 | 0.2 | -0.2 | 79.1* | 103.0
c1ccc(CSc2ccc(-c3cccs3)nn2)cc1 | 1.1 | 0.8 | 0.3 | 0.0 | 65.8* | 100.0
Cc1cc(C)cc(NC(=O)CSc2nnnn2-c2cccnc2)c1 | x | x | x | x | x | 99.0
Cc1ccc2[nH]c(O)c(N=NC(N)=S)c2c1 | x | x | x | x | x | 101.0
Cc1ccc(CC(=O)O/N=C(\N)c2ccccn2)cc1 | x | x | x | x | x | 104.0
CC1CCCCC12NC(=O)N(CC(=O)N1CCN(C(=O)c3cccs3)CC1)C2=O (centres undefined) | x | x | x | x | x | 94.0
CC1(c2nc3ccccc3[nH]2)CCC(=O)N1Cc1ccc(F)cc1 (centres undefined) | x | x | x | x | x | 101.0
CCOC(=O)c1ccc(S(=O)(=O)N2CCN(c3ccccn3)CC2)cc1 | x | x | x | x | x | 95.0
Cc1ccc2nc(NC(=O)c3cccs3)sc2c1 | 10.5 | 0.9 | 0.3 | -0.5 | 73.3* | 94.0
NS(=O)(=O)c1ccc(CCNC(=O)CSc2nc3ccccc3c(=O)n2CCC(=O)N2CCCCC2)cc1 | 0.3 | 0.9 | 0.5 | 0.1 | 53.3* | 98.0
Cc1ccc2nc(NC(=O)c3ccc(Cl)s3)sc2c1 | -1.1 | 0.9 | 0.6 | -0.2 | 35.1 | 106.0
O=C(c1ccccc1)c1cnc(Nc2ccccc2Cl)s1 | -0.2 | 0.8 | 0.4 | -0.2 | 62.0* | 83.0
SMILES | ABCG2 inh | Diaphorase act | FLuc stim CS | ABCB1 block | FLuc inhib CS | ABCB6 inh MLPCN
Cc1cc(C)c2c(CC(=O)NNC(=O)c3ccccc3)coc2c1 | x | x | x | x | x | 104.0
Cc1ccc(C2=C/C(=C/c3cccs3)C(=O)O2)cc1 | -4.0 | 0.9 | 0.1 | -0.8 | 85.2* | 98.0
Cc1ccc(SCC(=O)OC(C)C(=O)NCc2ccccc2)cc1C (centres undefined) | x | x | x | x | x | 104.0
O=C(N/N=C/c1ccccc1Cl)c1ccc(F)cc1 | 26.8 | 0.9 | 0.2 | 0.1 | 78.3* | 102.0
CN(C)c1ccc(/C=N/NC(=O)c2ccccn2)cc1 | x | x | x | x | x | 104.0
Cc1ccc(NC(=O)C2C(=O)N(C)c3ccccc32)cc1 (centres undefined) | -1.9 | 0.8 | 0.2 | x | 76.3* | 104.0
C/C(=N\NC(=O)c1cc(C(C)C)[nH]n1)c1ccco1 | 14.7 | 0.9 | 0.2 | 0.9 | 79.0* | 92.0
Cc1ccc2oc(C(=O)N3CCC(O)(c4ccccc4)CC3)c(C)c2c1 | x | x | x | x | x | 93.0
O=C(NC1CCCc2ccccc21)c1ccccc1OC(F)F (centres undefined) | x | x | x | x | x | 96.0
COC(=O)Cc1c(C)nc2nc(-c3ccc(C)cc3)[nH]n2c1=O | 6.3 | 0.9 | 0.5 | 0.0 | 50.0* | 97.0
CC1=C(C(=O)Nc2ccccc2C(=O)NC2CCC(C)CC2)SCCO1 (centres undefined) | x | x | x | x | x | 86.0
COc1cc(/C=C2/C(=O)c3cccc([N+](=O)[O-])c3C2=O)c(Br)cc1O | -12.1 | 0.5 | 0.4 | -1.4 | 63.9* | 100.0
N#C/C(=C\c1ccc(N2CCOCC2)o1)C(=O)NCCc1ccccc1 | 4.2 | 0.7 | 1 | 0.9 | 0.6 | 99.0
COc1ccc(NC(=O)N2CCc3ccccc32)cc1 | 3.0 | 0.9 | 0.2 | -0.6 | 84.9* | 99.0
CS(=O)(=O)c1cnc2c(-c3ccsc3)cnn2c1N | 23.4 | 0.9 | 0.4 | 2.1 | 62.3* | 94.0
O=C(Nc1cccnc1)c1ccc(-c2ccc(Cl)cc2)o1 | 3.4 | 0.9 | 0.3 | -1.8 | 66.2* | 93.0
O=C(O)COc1ccc(/C=N/Nc2nc(Nc3ccccc3)nc(N3CCCCC3)n2)cc1 | -9.2 | 1 | 0.5 | -2.8 | 54.9* | 101.0
C[C@H](CO)N1C[C@H](C)[C@H](CN(C)S(=O)(=O)c2ccc(F)cc2)Oc2ncc(Br)cc2C1=O | x | x | x | x | x | 98.0
COc1ccc(NC(=O)C2(C)CCN2CCOc2ccc(C)cc2)cc1OC (centres undefined) | x | x | x | x | x | 109.0
CCCCOc1ccc(-c2cc(C(=O)NNC(=S)NCC)c3ccccc3n2)cc1 | -1.2 | 0.8 | 0.1 | -0.6 | 94.2* | 89.0
COc1cc(SC)ccc1C(=O)Nc1ccc(Cl)cn1 | 1.9 | 0.8 | 0.1 | -0.2 | 94.3* | 96.0
Cc1ccc(-n2nnc(-c3nccs3)n2)cc1 | 2.7 | 0.9 | 0 | 4.1 | 95.6* | 91.0
Cc1ccnc(NC(=O)c2cc3ccccc3oc2=O)c1 | 3.0 | 1 | 0.5 | 0.4 | 54.4* | 101.0
c1ccc2nc(-c3ccncc3)ccc2c1 | 0.7 | 1 | 0.9 | 0.0 | 5.6 | 103.0
COc1cccc(CNc2cccc3cccnc23)c1O | 1.1 | 0.7 | 0.9 | 0.2 | 5.9 | 106.0
O=C1C(c2ccncc2)=C(O)c2ccccc21 | 6.9 | 0.8 | 0.2 | 0.7 | 83.1* | 100.0
Cc1ccc(Oc2cc(NN3CCCCC3)c([N+](=O)[O-])cc2[N+](=O)[O-])c(Cl)c1 | x | x | x | x | x | 92.0
Cc1cc(=O)n2[nH]c(-c3ccc(F)cc3)nc2n1 | 0.3 | 0.9 | 0.3 | -0.1 | 65.9* | 97.0
C/C(=N\Nc1cccc2cccnc12)c1ccc(N)cc1 | 3.1 | 0.6 | 0.9 | 0.5 | 11.2 | 121.0
CC(C)c1ccc(-n2cnn(-c3ncccc3[N+](=O)[O-])c2=O)cc1 | 3.5 | 0.9 | 0.5 | 0.3 | 53.7* | 96.0
